Laboratory results: ChEMBL document CHEMBL4825764, “Flavonoid Monomers as Potent, Nontoxic, and Selective Modulators of the Breast Cancer Resistance Protein (ABCG2)” (J Med Chem, 2021)

Key:
[1] = molecular target: T1, Broad substrate specificity ATP-binding cassette transporter ABCG2 (Homo sapiens, UniProt Q9UNQ0); experiment: Inhibition of BCRP (unknown origin) expressed in human HEK293/R2 cells assessed as increase in intracellular topotecan accumulation by measuring fold change at 2 uM after 2 hrs in presence of topotecan by flow cytometry analysis relative to control; assay type: cell-based; conditions: hek293/r2, 2 h
T1 sequence (Q9UNQ0 whole entry): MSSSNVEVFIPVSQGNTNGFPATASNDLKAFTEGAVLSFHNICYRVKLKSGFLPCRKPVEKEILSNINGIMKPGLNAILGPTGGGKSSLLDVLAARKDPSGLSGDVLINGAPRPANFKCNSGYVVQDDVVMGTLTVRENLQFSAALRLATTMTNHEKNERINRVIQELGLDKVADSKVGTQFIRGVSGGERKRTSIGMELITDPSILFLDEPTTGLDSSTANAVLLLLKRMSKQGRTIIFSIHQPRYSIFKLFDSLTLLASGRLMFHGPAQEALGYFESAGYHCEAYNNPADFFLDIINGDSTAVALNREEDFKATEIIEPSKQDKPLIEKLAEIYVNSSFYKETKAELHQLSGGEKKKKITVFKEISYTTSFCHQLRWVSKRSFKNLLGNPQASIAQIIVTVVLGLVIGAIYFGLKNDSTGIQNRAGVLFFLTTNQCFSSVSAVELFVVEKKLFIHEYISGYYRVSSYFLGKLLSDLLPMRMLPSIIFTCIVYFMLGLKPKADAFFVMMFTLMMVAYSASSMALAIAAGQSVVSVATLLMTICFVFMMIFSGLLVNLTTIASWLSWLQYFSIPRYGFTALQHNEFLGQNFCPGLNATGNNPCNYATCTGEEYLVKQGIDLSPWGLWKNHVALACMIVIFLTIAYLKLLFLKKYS
How it was run: (§1)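 5 × 10^5 HEK293/pcDNA3.1 or HEK293/R2 cells in 1 mL were incubated 2 hr at 37 °C with 50 μM topotecan or 5 μM mitoxantrone plus 1 or 2 μM modulator, with DMSO as the vehicle control. Cells were washed in cold PBS and resuspended in FACS buffer. Flow cytometry read FL1 (topotecan) or FL4 (mitoxantrone) over 50,000 events, normalized to wild-type cells.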

Homo sapiens = species: Homo sapiens; experiment: Selectivity index, ratio of EC50 for inhibition of P-gp (unknown origin) expressed in LCC6MDR cells assessed as reversal of paclitaxel resistance to EC50 for Inhibition of BCRP (unknown origin) expressed in MCF7/MX100 cells assessed as reversal of topotecan resistance; assay type: cell-based
How it was run: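 Selectivity index is the EC50 against the other transporter's line divided by the EC50 in the BCRP line. All values come from 5-day MTS reversal assays. These use topotecan in HEK293/R2 (0–2000 nM) or MCF7-MX100 (0–100 μM), doxorubicin in 2008/MRP1, and paclitaxel in LCC6MDR, each with modulator at 0–1000 nM.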

[2] = molecular target: T1, Broad substrate specificity ATP-binding cassette transporter ABCG2; experiment: Inhibition of BCRP (unknown origin) expressed in human HEK293/R2 cells assessed as increase in intracellular topotecan accumulation by measuring fold change at 1 uM after 2 hrs in presence of topotecan by flow cytometry analysis relative to control; assay type: cell-based; conditions: hek293/r2, 2 h; how it was run: as §1
BCRP (ABCG2) ATPase = molecular target: T2, BCRP (ABCG2) ATPase (Homo sapiens, UniProt Q9UNQ0); experiment: Effect on vanadate sensitive BCRP ATPase activity in human S1-M1-80 cell membranes preincubated for 30 mins followed by ATP addition and measured after 1 hr by colorimetric assay
T2 sequence (Q9UNQ0 whole entry): T1 sequence (Q9UNQ0 whole entry)

[3] = molecular target: T1, Broad substrate specificity ATP-binding cassette transporter ABCG2; experiment: Inhibition of BCRP (unknown origin) expressed in HEK293/R2 cells assessed as reduction in BCRP protein level at 1 uM after 4 days by Western blot analysis; conditions: hek293/r2, 96 h
[4] = molecular target: T1, Broad substrate specificity ATP-binding cassette transporter ABCG2; experiment: Inhibition of BCRP (unknown origin) expressed in wild-type HEK293 cells mediated mitoxantrone efflux assessed as intracellular mitoxantrone level at 2 uM preincubated with mitoxantrone for 1 hr followed by compound addition and measured upto 150 mins by flow cytometry analysis; assay type: cell-based; conditions: hek293, 2.5 h
How it was run: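 Cells were preloaded with 5 μM mitoxantrone for 1 hr at 37 °C, washed, then kept in drug-free medium with or without 2 μM modulator. Cells were harvested at 0, 30, 60, 90, 120 and 150 min and intracellular mitoxantrone read by flow cytometry (FL4). Level is expressed as % of the 0-min value.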

fold change (FC) [1]: 6.8
fold change (FC) [2]: 8.1
activity at 1 h (BCRP (ABCG2) ATPase): 120%
inhibition (INH) [3]: Not Active
Structure (SMILES): COC(=O)c1cccc(COc2c(-c3ccc(OCCCCc4cn(Cc5ccccc5)nn4)cc3)oc3ccccc3c2=O)c1
Ratio EC50 (Homo sapiens): 112
inhibition (INH) [4]: Not Active
